Active and inactive are the calls of the source. The calls are words filed in the database; no cut-off is given here.
What was measured:
[1] = molecular target: T1, Kappa-type opioid receptor (Homo sapiens, UniProt P41145); assay: Agonist activity at recombinant human kappa opioid receptor extracted from CHO cell membrane assessed as induction of [35S]GTPgammaS binding by measuring maximum efficacy at 10 uM incubated for 1 hr by TopCount NXT Microplate Scintillation and Luminescence Counter analysis relative to U69,593; format: functional, cell membranes
T1 sequence (P41145 whole entry): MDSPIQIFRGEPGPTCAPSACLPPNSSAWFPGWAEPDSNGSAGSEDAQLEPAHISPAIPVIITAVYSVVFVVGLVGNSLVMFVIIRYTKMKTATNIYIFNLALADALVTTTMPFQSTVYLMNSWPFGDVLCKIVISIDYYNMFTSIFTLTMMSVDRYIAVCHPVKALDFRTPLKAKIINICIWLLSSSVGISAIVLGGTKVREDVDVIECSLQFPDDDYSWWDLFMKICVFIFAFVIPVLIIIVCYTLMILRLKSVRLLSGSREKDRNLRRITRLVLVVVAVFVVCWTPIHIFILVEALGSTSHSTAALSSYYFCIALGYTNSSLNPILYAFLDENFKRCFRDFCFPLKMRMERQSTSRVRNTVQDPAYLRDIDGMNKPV

[2] = Metabolic stability in human liver microsome assessed as half life at 1 uM by LC-MS/MS analysis; format: ADME, microsomes; conditions: for half-life at 1 µM: liver microsomes; for t1/2: microsomes, 1 µM
In short: (§1)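 Hepatic microsomes (1 mg/mL) were incubated with 1 μM compound at 37 °C with continuous shaking. Reactions were quenched with acetonitrile at 5-min intervals over 1 h and filtered. Half-life was determined by LC-MS/MS.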

[3] = Metabolic stability in mouse liver microsome assessed as half life at 1 uM by LC-MS/MS analysis; format: ADME; conditions: liver microsomes; in short: as §1
[4] = molecular target: T1, Kappa-type opioid receptor; assay: Agonist activity at recombinant human kappa opioid receptor extracted from CHO cell membrane assessed as induction of [35S]GTPgammaS binding incubated for 1 hr by TopCount NXT Microplate Scintillation and Luminescence Counter analysis; format: functional, cell membranes
[5] = molecular target: T1, Kappa-type opioid receptor; assay: Agonist activity at human kappa opioid receptor tranfected in U2OS cells co-transfected with arrestin2-EFC assessed as induction of beta arrestin2 recruitment incubated for 90 mins by Synergy HT luminometer; format: functional, cell-based
In short: (§2)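 PathHunter enzyme-fragment complementation in U2OS cells stably expressing hKOR and βarrestin2, grown in MEM with 10% FBS, geneticin and hygromycin B, run per manufacturer's protocol. Concentration–response curves were fit by three-parameter nonlinear regression, normalized to vehicle and to maximal stimulation by the reference agonist U69,593 on the same plate. 2–4 replicates per experiment; n ≥ 3 independent experiments; 95% CI.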

[6] = molecular target: T1, Kappa-type opioid receptor; assay: Agonist activity at human kappa opioid receptor tranfected in U2OS cells co-transfected with arrestin2-EFC assessed as induction of beta arrestin2 recruitment by measuring maximum efficacy incubated for 90 mins by Synergy HT luminometer relative to […]; format: functional, cell-based
In short: as §2, with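 “plate.” for “plate. 2–4 replicates per experiment; n ≥ 3 independent experiments; 95% CI.”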

[7] = molecular target: T1, Kappa-type opioid receptor; assay: Binding affinity to kappa opioid receptor (unknown origin) assessed as inhibition of [3H]-[…] binding at 10 uM by radioligand binding assay relative to control; conditions: filed as agonist
[8] = molecular target: Delta-type opioid receptor (Homo sapiens) (UniProt P41143); assay: Binding affinity to delta opioid receptor (unknown origin) assessed as inhibition of [3H]-D-Ala2,D-Leu5-enkephalin binding at 10 uM by radioligand binding assay relative to control
Chain of Delta-type opioid receptor (Homo sapiens) (P41143 whole entry): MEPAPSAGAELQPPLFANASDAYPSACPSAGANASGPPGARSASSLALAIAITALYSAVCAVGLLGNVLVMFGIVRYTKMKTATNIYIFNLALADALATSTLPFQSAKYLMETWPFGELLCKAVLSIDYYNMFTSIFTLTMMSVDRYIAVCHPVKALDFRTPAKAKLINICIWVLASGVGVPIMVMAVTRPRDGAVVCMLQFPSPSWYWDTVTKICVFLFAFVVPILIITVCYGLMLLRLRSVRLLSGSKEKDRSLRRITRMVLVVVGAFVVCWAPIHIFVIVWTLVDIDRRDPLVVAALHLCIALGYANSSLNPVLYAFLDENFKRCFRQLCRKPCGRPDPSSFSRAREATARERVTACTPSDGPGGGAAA

[9] = molecular target: Mu-type opioid receptor (Homo sapiens) (UniProt P35372); assay: Binding affinity to Mu opioid receptor (unknown origin) assessed as inhibition of [3H]-D-Ala2,N-MePhe4,Gly-ol-enkephalin binding at 10 uM by radioligand binding assay relative to control
Chain of Mu-type opioid receptor (Homo sapiens) (P35372 whole entry): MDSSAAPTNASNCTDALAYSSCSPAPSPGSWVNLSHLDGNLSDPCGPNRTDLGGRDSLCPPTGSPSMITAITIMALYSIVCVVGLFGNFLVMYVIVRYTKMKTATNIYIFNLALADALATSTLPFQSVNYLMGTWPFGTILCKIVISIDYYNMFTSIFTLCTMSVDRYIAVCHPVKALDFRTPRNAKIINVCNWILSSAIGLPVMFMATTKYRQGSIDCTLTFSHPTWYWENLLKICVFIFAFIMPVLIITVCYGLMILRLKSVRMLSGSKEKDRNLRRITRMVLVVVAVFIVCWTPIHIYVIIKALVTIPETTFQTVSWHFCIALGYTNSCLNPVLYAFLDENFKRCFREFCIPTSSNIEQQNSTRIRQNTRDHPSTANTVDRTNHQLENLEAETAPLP

[10] = molecular target: T1, Kappa-type opioid receptor; assay: Displacement of [3H]-[…] from kappa opioid receptor (unknown origin) assessed as inhibition constant by radioligand binding assay

SMILES	Emax ([1]; filed as agonist)	half-life at 1 µM [2]	half-life at 1 µM [3]	EC50 [4]	EC50 [5]	Emax ([6]; filed as agonist)	also measured
Cc1ccc(CCc2nnc(-c3ccc4ccccc4c3)n2Cc2cccs2)cc1C(F)(F)F				2960 nM			
Cc1ccc(CCc2nnc(-c3ncccn3)n2Cc2cccs2)cc1C(F)(F)F				57 nM	2220 nM	150%	
Cc1ccc(CCc2nnc(-c3ccc4ccccc4n3)n2Cc2cccs2)cc1C(F)(F)F				872 nM			
Cc1ccc(CCc2nnc(-c3ccccn3)n2CC2CC2)cc1C(F)(F)F				213 nM	6220 nM		
OC(Cc1ccccc1)c1nnc(-c2ccccn2)n1Cc1ccco1 (stereo not given)		17.4 min	2.5 min				Emax [1]: 20%
Cc1ccc(CCc2nnc(-c3ccccn3)n2Cc2ccccc2)cc1C(F)(F)F		0.9 min	1.3 min	83 nM	6740 nM	183%	
c1ccc(-c2nnc(CCc3ccc4ccccc4c3)n2Cc2cccs2)nc1				12 nM	896 nM		
Brc1cccc(CCc2nnc(-c3ccccn3)n2Cc2cccs2)c1	89%			51 nM	5610 nM	118%	
Brc1ccccc1CCc1nnc(-c2ccccn2)n1Cc1cccs1	84%			358 nM			
Cc1ccc(CCc2nnc(-c3ccccn3)n2Cc2ccncc2)cc1C(F)(F)F							Activity [4]: inactive
Cc1ccc(/C=C/c2nnc(-c3nccn3C)n2Cc2nccs2)cc1C(F)(F)F	309%				2190 nM		Emax [6]: 36%
Clc1ccc(CCc2nnc(-c3ccccn3)n2Cc2cccs2)c(Cl)c1	91%	2.1 min	2.6 min	32 nM	5160 nM	154%	
Cc1ccc(CCc2nnc(-c3cccc4ccccc34)n2Cc2cccs2)cc1C(F)(F)F				429 nM			
c1ccc(-c2nnc(CCc3cccc4ccccc34)n2Cc2cccs2)nc1				184 nM			
O=C(Cc1ccccc1)c1nnc(-c2ccccn2)n1Cc1ccco1		8.1 min	1.2 min				Emax [1]: 4%
Cc1ccc(CCc2nnc(-c3ccccn3)n2Cc2ccco2)cc1C(F)(F)F	90%		0.8 min	21 nM	803 nM		t1/2 [2]: 0.9 min
FC(F)(F)c1ccccc1CCc1nnc(-c2ccccn2)n1Cc1cccs1				429 nM			
Cc1ccc(CCc2nnc(-c3ccncn3)n2Cc2cccs2)cc1C(F)(F)F				991 nM			
Cc1ccc(CCc2nnc(-c3ccccn3)n2Cc2cccs2)cc1C(F)(F)F		1.4 min	1.5 min	11 nM	594 nM	102%	inhibition [7]: 99.7%; inhibition [8]: 30.7%; inhibition [9]: 30.9%; Ki [10]: 5.8 nM
Brc1ccc(CCc2nnc(-c3ccccn3)n2Cc2cccs2)cc1	92%			20 nM	723 nM	93%	
Cc1ccc(CSc2nnc(-c3ccccn3)n2Cc2ccco2)cc1C(F)(F)F							t1/2 [2]: 1.1 min
Cc1ccc(CCc2nnc(-c3ccccc3)n2Cc2cccs2)cc1C(F)(F)F		1.8 min	0.9 min	406 nM			
Cc1ccc(/C=C/c2nnc(-c3nccn3C)n2Cc2cccs2)cc1C(F)(F)F				787 nM			
COc1ccc(CCc2nnc(-c3ccccn3)n2Cc2cccs2)cc1				122 nM			
Clc1ccc(CCc2nnc(-c3ccccn3)n2Cc2cccs2)cc1Cl		1.5 min	1.2 min	5 nM	319 nM		
Cc1ccc(CCc2nnc(-c3ncccc3C)n2Cc2cccs2)cc1C(F)(F)F				13 nM	1610 nM	118%	

The next lines start with results.

Emax ([1]; filed as agonist)	half-life at 1 µM [2]	half-life at 1 µM [3]	SMILES	EC50 [4]	EC50 [5]	Emax ([6]; filed as agonist)	also measured
82%	7.2 min	0.9 min	FC(Cc1nnc(-c2ccccn2)n1Cc1cccs1)c1ccccc1 (stereo not given)				
84%			Cc1ccc(CCc2nnc(-c3ccccn3)n2Cc2ccccn2)cc1C(F)(F)F	175 nM	8120 nM	127%	
64%			Cc1ccc(CCc2nnc(-c3ccccn3)n2Cc2nccs2)cc1C(F)(F)F	34 nM	1290 nM	95%	
89%		32.2 min	Cc1ccc(/C=C/c2nnc(-c3ccccn3)n2Cc2ccco2)cc1C(F)(F)F	1170 nM			t1/2 [2]: 18 min
90%			Fc1ccc(CCc2nnc(-c3ccccn3)n2Cc2cccs2)cc1	284 nM	2640 nM	97%	
87%	1.7 min	1.6 min	Cc1ccc(CCc2nnc(-c3ccccn3)n2Cc2cccnc2)cc1C(F)(F)F	55 nM	421 nM	119%	
	9.1 min	1.9 min	FC(Cc1ccccc1)c1nnc(-c2ccccn2)n1Cc1ccco1 (stereo not given)				
86%	3.3 min	3.3 min	Clc1ccc(CCc2nnc(-c3ccccn3)n2Cc2cccs2)cc1	33 nM	2870 nM	137%	
	69.7 min	1 min	c1ccc(-c2nnc(-c3ccccn3)n2Cc2cccs2)cc1				
83%			Cc1ccc(/C=C/c2nnc(-c3ccccn3)n2Cc2nccs2)cc1C(F)(F)F	1130 nM			
76%	5.5 min	1.6 min	c1ccc(CCc2nnc(-c3ccccn3)n2Cc2cccs2)cc1	926 nM			
85%			Cc1ccc(CCc2nnc(-c3cccnc3)n2Cc2cccs2)cc1C(F)(F)F	1880 nM			
79%	22 min	30.2 min	Cc1ccc(/C=C/c2nnc(-c3ccccn3)n2Cc2cccs2)cc1C(F)(F)F	496 nM			
	1.6 min	1 min	Cc1ccc(CCc2nnc(-c3ccccn3)n2-c2ccccc2)cc1C(F)(F)F				Activity [4]: inactive
	20.7 min	2.6 min	OC(Cc1nnc(-c2ccccn2)n1Cc1cccs1)c1ccccc1 (stereo not given)				Emax [1]: 17%
91%	3.1 min	1.5 min	Cc1ccc(CCc2nnc(-c3nccn3C)n2Cc2cccs2)cc1C(F)(F)F	34 nM	1020 nM	132%	
